{"source": "ChEMBL document CHEMBL4350961", "about": "“Discovery of Pyrrolo[3,2- d]pyrimidin-4-one Derivatives as a New Class of Potent and Cell-Active Inhibitors of P300/CBP-Associated Factor Bromodomain” (J Med Chem, 2019)", "key": {"[1]": {"biological_target": "Serine/threonine-protein kinase MARK2 (Homo sapiens) (UniProt Q7KZI7)", "assay": "Inhibition of recombinant full-length human PAR1Balpha at 10 uM using KKKVSRSGLYRSPSMPENLNRPR as substrate measured after 40 mins in presence of [gamma33P]ATP by scintillation counting method"}, "[2]": {"biological_target": "Casein kinase I isoform gamma-2 (Homo sapiens) (UniProt P78368)", "sequence (P78368 whole entry, looked up, canonical isoform)": "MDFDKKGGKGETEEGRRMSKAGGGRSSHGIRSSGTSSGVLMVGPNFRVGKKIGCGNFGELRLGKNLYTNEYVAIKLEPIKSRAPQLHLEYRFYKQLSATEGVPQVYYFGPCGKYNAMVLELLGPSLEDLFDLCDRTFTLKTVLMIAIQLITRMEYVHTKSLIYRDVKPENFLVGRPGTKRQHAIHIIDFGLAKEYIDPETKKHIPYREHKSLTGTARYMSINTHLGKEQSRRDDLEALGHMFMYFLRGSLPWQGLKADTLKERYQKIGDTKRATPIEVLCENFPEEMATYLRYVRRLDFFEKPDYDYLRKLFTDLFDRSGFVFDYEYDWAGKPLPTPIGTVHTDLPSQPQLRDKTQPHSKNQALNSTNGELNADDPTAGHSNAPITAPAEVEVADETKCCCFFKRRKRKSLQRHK", "assay": "Inhibition of recombinant human CK1gamma2 (18 to end residues) at 10 uM using KRRRALS(p)VASLPGL as substrate measured after 40 mins in presence of [gamma33P]ATP by scintillation counting method"}, "[3]": {"biological_target": "Serine-protein kinase ATM (Homo sapiens) (UniProt Q13315)", "sequence (Q13315 whole entry)": "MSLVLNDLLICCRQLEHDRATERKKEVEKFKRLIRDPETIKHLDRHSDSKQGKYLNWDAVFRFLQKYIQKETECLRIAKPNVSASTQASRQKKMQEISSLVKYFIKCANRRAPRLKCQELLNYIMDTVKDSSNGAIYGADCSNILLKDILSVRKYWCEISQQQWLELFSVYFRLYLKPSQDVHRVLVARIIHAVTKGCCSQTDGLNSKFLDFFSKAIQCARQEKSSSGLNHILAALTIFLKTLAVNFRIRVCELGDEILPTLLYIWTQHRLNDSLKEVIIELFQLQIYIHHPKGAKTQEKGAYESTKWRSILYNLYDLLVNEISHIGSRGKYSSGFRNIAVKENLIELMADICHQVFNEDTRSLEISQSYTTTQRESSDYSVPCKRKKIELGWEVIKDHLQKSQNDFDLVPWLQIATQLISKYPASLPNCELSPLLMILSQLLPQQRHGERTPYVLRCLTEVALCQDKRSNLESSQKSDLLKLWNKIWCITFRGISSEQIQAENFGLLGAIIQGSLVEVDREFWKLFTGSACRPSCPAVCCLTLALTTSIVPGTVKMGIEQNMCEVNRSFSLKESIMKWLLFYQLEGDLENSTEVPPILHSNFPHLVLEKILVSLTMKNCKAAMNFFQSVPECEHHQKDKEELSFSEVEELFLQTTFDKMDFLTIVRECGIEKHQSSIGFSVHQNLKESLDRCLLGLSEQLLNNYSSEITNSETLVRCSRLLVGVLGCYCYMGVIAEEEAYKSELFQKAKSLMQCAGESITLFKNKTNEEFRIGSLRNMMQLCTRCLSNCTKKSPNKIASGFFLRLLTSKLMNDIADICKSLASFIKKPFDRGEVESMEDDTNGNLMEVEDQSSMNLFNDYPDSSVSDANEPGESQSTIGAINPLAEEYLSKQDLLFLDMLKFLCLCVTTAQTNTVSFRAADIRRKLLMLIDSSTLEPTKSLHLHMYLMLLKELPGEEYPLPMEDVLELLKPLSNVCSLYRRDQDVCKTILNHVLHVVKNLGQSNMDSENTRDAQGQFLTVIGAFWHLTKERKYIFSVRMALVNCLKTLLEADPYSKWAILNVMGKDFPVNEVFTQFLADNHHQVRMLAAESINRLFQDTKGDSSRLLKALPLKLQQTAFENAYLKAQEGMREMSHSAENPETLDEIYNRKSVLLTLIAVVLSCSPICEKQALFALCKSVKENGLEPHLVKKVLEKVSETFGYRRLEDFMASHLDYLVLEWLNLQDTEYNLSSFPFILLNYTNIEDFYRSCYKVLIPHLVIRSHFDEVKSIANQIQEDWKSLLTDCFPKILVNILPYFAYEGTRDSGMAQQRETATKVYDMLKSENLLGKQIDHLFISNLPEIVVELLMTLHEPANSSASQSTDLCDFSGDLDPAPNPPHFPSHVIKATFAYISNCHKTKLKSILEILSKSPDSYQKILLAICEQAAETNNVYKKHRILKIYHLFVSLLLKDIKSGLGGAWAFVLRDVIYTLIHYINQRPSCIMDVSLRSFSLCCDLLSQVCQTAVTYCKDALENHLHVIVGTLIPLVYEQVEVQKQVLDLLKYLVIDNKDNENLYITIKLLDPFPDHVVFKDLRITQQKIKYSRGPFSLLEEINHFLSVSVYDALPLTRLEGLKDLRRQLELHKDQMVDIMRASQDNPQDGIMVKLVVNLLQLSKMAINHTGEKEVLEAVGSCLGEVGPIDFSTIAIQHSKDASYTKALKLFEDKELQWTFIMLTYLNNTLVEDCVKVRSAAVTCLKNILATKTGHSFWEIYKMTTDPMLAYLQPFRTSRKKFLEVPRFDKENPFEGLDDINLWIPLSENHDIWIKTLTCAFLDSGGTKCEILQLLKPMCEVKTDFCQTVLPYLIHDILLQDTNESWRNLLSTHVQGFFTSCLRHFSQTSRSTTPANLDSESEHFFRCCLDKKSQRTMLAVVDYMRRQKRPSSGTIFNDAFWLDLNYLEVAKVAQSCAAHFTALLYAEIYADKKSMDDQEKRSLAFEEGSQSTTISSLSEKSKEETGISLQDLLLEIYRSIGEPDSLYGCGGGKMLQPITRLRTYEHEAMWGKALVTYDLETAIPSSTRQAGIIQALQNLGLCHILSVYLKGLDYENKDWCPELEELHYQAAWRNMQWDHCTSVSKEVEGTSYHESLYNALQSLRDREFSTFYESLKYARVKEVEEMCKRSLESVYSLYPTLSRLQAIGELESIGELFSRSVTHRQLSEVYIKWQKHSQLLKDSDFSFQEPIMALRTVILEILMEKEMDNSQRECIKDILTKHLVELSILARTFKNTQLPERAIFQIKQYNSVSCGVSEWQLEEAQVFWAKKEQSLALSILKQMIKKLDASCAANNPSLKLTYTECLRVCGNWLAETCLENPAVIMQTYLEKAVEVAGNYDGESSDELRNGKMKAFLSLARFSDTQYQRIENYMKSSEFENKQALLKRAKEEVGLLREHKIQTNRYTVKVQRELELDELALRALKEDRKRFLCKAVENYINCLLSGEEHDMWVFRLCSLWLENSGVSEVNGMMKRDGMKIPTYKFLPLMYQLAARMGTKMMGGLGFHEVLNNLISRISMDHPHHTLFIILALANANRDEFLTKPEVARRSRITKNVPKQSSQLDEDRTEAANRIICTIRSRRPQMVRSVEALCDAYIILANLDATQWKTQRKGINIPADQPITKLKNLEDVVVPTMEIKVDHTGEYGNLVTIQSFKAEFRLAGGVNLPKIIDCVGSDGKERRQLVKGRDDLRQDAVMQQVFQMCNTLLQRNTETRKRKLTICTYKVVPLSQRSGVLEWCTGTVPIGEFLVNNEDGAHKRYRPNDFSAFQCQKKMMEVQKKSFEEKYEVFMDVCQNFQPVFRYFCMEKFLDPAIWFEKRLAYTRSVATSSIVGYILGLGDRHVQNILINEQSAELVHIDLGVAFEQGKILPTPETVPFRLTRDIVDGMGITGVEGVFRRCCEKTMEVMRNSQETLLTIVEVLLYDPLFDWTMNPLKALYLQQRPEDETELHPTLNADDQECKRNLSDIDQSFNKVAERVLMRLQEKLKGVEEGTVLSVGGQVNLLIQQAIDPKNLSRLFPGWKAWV", "assay": "Inhibition of recombinant full-length human ATM at 10 uM using GST-cMyc-p53 as substrate measured after 40 mins by ELISA"}, "[4]": {"test_system": "Epidermal growth factor receptor (Homo sapiens), P00533 [L858R,T790M]", "assay": "Inhibition of recombinant human EGFR T790M/L858R mutant (696 to end residues) at 10 uM using GGMEDIYFEFMGGKKK as substrate measured after 40 mins in presence of [gamma33P]ATP by scintillation counting method"}, "[5]": {"biological_target": "Mitogen-activated protein kinase kinase kinase kinase 2 (Homo sapiens) (UniProt Q12851)", "assay": "Inhibition of recombinant human GCK at 10 uM using myelin basic protein as substrate measured after 40 mins in presence of [gamma33P]ATP by scintillation counting method"}, "[6]": {"biological_target": "Protein kinase C theta type (Homo sapiens) (UniProt Q04759)", "assay": "Inhibition of recombinant full-length human PKCtheta at 10 uM using histone H1as substrate measured after 40 mins in presence of [gamma33P]ATP by scintillation counting method"}, "[7]": {"biological_target": "BMP-2-inducible protein kinase (Homo sapiens) (UniProt Q9NSY1)", "assay": "Inhibition of recombinant human BIKepsilon at 10 uM using peptide substrate measured after 120 mins in presence of [gamma33P]ATP by scintillation counting method"}, "[8]": {"biological_target": "Protein polybromo-1 (Homo sapiens) (UniProt Q86U86)", "assay": "Binding affinity to human partial length PBRM1 bromodomain 5 (S645 to D766 residues) expressed in bacterial expression system at 1 uM by BROMOscan assay", "method_in_brief": "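BROMOscan bromodomain cross-screen run by an outside service, compound at 1 µM against 32 recombinant bromodomains. Binding given as percent of control.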"}, "[9]": {"biological_target": "Serine/threonine-protein kinase Chk2 (Homo sapiens) (UniProt O96017)", "assay": "Inhibition of recombinant human CHK2 (5 to end residues) at 10 uM using KKKVSRSGLYRSPSMPENLNRPR as substrate measured after 40 mins in presence of [gamma33P]ATP by scintillation counting method"}, "[10]": {"biological_target": "Tyrosine-protein kinase HCK (Homo sapiens) (UniProt P08631)", "assay": "Inhibition of recombinant human activated HCK (230 to 497 residues) at 10 uM using GGMEDIYFEFMGGKKK as substrate measured after 40 mins in presence of [gamma33P]ATP by scintillation counting method"}, "[11]": {"biological_target": "Calcium/calmodulin-dependent protein kinase type 1G (Homo sapiens) (UniProt Q96NX5)", "sequence (Q96NX5 whole entry)": "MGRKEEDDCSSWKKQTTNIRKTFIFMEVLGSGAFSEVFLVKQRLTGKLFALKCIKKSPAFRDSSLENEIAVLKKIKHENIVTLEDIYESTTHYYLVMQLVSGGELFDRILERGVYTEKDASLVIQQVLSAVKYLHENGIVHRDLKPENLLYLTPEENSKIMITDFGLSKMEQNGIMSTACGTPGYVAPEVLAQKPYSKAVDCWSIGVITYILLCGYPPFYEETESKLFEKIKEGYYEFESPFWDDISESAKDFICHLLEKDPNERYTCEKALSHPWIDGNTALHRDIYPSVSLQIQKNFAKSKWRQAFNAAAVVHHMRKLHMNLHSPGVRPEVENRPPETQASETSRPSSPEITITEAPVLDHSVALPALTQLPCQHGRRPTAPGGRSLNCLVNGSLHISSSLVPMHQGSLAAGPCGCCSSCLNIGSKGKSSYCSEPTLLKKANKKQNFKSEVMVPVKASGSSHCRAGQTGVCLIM", "assay": "Inhibition of human CaMK1gamma", "method_in_brief": "(§1)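 Kinase panel of 422 kinases screened by Eurofins KinaseProfiler at a single test-compound concentration of 10 µM.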"}, "Homo sapiens": {"species": "Homo sapiens", "assay": "Inhibition of recombinant full-length human PI3K p120gamma R459Q mutant at 10 uM using phosphatidylinositol-4, 5-bisphosphate as substrate measured after 40 mins by fluorescence assay"}, "[12]": {"biological_target": "Mitogen-activated protein kinase kinase kinase 3 (Homo sapiens) (UniProt Q99759)", "assay": "Inhibition of recombinant full-length human MEKK3 at 10 uM using myelin basic protein as substrate measured after 40 mins in presence of [gamma33P]ATP by scintillation counting method"}, "[13]": {"biological_target": "Casein kinase 2 (Homo sapiens) (UniProt P67870+P68400+P19784+Q8NEV1)", "assay": "Inhibition of human CK2 at 10 uM", "type": "protein assay", "method_in_brief": "as §1"}, "[14]": {"biological_target": "Dual specificity tyrosine-phosphorylation-regulated kinase 1A (Homo sapiens) (UniProt Q13627)", "assay": "Inhibition of recombinant full-length human DYRK1A at 10 uM using RRRFRPASPLRGPPK as substrate measured after 40 mins in presence of [gamma33P]ATP by scintillation counting method"}, "[15]": {"biological_target": "Serine/threonine-protein kinase BRSK1 (Homo sapiens) (UniProt Q8TDC3)", "sequence (Q8TDC3 whole entry)": "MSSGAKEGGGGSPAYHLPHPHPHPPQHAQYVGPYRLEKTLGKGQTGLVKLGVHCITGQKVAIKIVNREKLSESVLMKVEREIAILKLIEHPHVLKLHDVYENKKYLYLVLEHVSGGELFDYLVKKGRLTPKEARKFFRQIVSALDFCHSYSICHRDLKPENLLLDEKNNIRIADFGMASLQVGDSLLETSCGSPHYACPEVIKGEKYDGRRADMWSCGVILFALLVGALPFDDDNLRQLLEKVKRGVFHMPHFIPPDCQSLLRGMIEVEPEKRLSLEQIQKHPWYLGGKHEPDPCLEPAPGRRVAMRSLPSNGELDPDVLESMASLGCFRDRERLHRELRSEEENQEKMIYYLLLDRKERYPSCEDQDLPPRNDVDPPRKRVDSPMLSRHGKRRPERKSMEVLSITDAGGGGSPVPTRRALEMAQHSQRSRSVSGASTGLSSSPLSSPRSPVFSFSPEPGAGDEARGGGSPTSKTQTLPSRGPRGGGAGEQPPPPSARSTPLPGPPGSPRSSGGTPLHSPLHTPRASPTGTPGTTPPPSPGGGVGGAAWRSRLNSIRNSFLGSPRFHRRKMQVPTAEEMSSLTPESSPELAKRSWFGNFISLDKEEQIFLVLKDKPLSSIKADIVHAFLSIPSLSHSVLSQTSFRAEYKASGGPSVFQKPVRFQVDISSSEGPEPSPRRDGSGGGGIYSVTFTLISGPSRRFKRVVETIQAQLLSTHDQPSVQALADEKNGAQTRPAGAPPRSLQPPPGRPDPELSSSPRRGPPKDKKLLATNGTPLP", "assay": "Inhibition of recombinant human BrSK1 (2 to end residues) at 10 uM using KKKVSRSGLYRSPSMPENLNRPR as substrate measured after 120 mins in presence of [gamma33P]ATP by scintillation counting method"}, "[16]": {"assay": "Lipophilicity, log D of the compound at pH 7.4 by HPLC analysis", "type": "physicochemical", "conditions": "buffer"}, "[17]": {"biological_target": "Homeodomain-interacting protein kinase 3 (Homo sapiens) (UniProt Q9H422)", "assay": "Inhibition of recombinant human HIPK3 (161 to 562 residues) at 10 uM using myelin basic protein as substrate measured after 40 mins in presence of [gamma33P]ATP by scintillation counting method"}, "[18]": {"biological_target": "Aurora kinase C (Homo sapiens) (UniProt Q9UQB9)", "assay": "Inhibition of recombinant human AURKC (35 to end residues) at 10 uM using AKRRRLSSLRA as substrate measured after 40 mins in presence of [gamma33P]ATP by scintillation counting method"}, "[19]": {"test_system": "Hepatocyte growth factor receptor (Homo sapiens), P08581 [Y1230D]", "assay": "Inhibition of recombinant human MET A1209G/V1290L/Y1248D mutant (974 to end residues) at 10 uM using KKKGQEEEYVFIE as substrate measured after 40 mins in presence of [gamma33P]ATP by scintillation counting method"}, "[20]": {"biological_target": "Serine/threonine-protein kinase pim-1 (Homo sapiens) (UniProt P11309)", "sequence (P11309 whole entry, looked up)": "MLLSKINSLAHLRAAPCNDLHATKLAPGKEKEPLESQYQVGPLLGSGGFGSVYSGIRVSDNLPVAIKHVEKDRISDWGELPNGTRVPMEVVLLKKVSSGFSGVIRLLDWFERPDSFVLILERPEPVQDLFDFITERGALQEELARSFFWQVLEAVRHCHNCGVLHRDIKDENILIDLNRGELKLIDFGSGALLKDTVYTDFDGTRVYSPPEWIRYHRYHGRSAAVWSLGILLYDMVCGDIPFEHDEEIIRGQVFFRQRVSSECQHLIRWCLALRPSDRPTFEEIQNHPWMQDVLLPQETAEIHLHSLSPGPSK", "assay": "Inhibition of recombinant full-length human Pim1 at 10 uM using KKRNRTLTV as substrate measured after 40 mins in presence of [gamma33P]ATP by scintillation counting method"}, "[21]": {"biological_target": "Cyclin-dependent kinase 5/CDK5 activator 1 (Homo sapiens) (UniProt Q00535+Q15078)", "assay": "Inhibition of recombinant full-length human CDK5/p25 at 10 uM using histone H1 as substrate measured after 40 mins in presence of [gamma33P]ATP by scintillation counting method", "type": "protein-complex assay"}, "[22]": {"biological_target": "Serine/threonine-protein kinase WNK3 (Homo sapiens) (UniProt Q9BYP7)", "assay": "Inhibition of human WNK3 (1 to 434 residues) using myelin basic protein as substrate measured after 40 mins in presence of [gamma33P]ATP by scintillation counting method"}, "[23]": {"biological_target": "Serine/threonine-protein kinase DCLK3 (Homo sapiens) (UniProt Q9C098)", "assay": "Inhibition of recombinant human DCAMKL3 (345 to end residues) at 10 uM using KKLNRTLSFAEPG as substrate measured after 40 mins in presence of [gamma33P]ATP by scintillation counting method"}, "Mus musculus": {"species": "Mus musculus", "assay": "Inhibition of full-length recombinant mouse BLK V421E mutant at 10 uM using poly(Glu, Tyr) 4:1 as substrate measured after 40 mins in presence of [gamma33P]ATP by scintillation counting method", "method_in_brief": "as §1"}}, "note": "Calls of active or inactive are those of the source. The calls are words filed in the database; no cut-off is given here.", "data": [{"smiles": "CN1C[C@H](Nc2nc3cc[nH]c3c(=O)n2C)C[C@H](c2ccc3c(c2)OCCO3)C1", "values": [{"measurement": "inhibition", "setting": "[1]", "result": "inactive"}, {"measurement": "inhibition", "setting": "[2]", "result": "inactive"}, {"measurement": "inhibition", "setting": "[3]", "result": "inactive"}, {"measurement": "inhibition", "setting": "[4]", "result": "inactive"}, {"measurement": "inhibition", "setting": "[5]", "result": "inactive"}, {"measurement": "inhibition", "setting": "[6]", "result": "inactive"}, {"measurement": "inhibition", "setting": "[7]", "result": "inactive"}, {"measurement": "Activity", "setting": "[8]", "result": "inactive"}, {"measurement": "inhibition", "setting": "[9]", "result": "inactive"}, {"measurement": "inhibition", "setting": "[10]", "result": "inactive"}, {"measurement": "inhibition", "setting": "[11]", "result": "inactive"}, {"measurement": "inhibition", "setting": "Homo sapiens", "result": "inactive"}, {"measurement": "inhibition", "setting": "[12]", "result": "inactive"}, {"measurement": "inhibition", "setting": "[13]", "result": "inactive"}, {"measurement": "inhibition", "setting": "[14]", "result": "inactive"}, {"measurement": "inhibition", "setting": "[15]", "result": "inactive"}, {"measurement": "logD", "setting": "[16]", "result": 1.9}, {"measurement": "inhibition", "setting": "[17]", "result": "inactive"}, {"measurement": "inhibition", "setting": "[18]", "result": "inactive"}, {"measurement": "inhibition", "setting": "[19]", "result": "inactive"}, {"measurement": "inhibition", "setting": "[20]", "result": "inactive"}, {"measurement": "inhibition", "setting": "[21]", "result": "inactive"}, {"measurement": "inhibition", "setting": "[22]", "result": "inactive"}, {"measurement": "inhibition", "setting": "[23]", "result": "inactive"}, {"measurement": "inhibition", "setting": "Mus musculus", "result": "inactive"}]}]}
